# Laboratory results taken from ChEMBL document CHEMBL1149350, “Synthesis of novel chemical probes for the study of tanshinone binding proteins” (Bioorg Med Chem Lett, 2006).
# Activity calls are given as the source filed them. The calls are words filed in the database; no cut-off is given here.
# Tested on: RAW264.7
# Test: Inhibition of TRAP activity in RANKL-induced osteoclastogenesis in RAW 264.7 cells
# Assay type: functional, cell-based
# Settings: Mus musculus
# Procedure, shortened: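 RAW264.7 cells seeded at 1 × 10³/well in α-MEM/10% FBS with 100 ng/ml RANKL; compounds added next day. On day 4 multinucleated cells fixed (10% formalin 10 min, 95% ethanol 1 min) and dried, then given 50 mM citrate pH 4.6 with 10 mM tartrate and 5 mM p-nitrophenylphosphate for 30 min. Stopped in 0.1 N NaOH, A410 read; triplicate; IC50 from mean % of control.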
row,SMILES,IC50
1,Cc1coc2c1C(=O)C(=O)c1c-2ccc2c1CC[C@H](OC(=O)c1ccccc1)C2(C)C,19.1 µM
2,Cc1coc2c1C(=O)C(=O)c1c-2ccc2c1CC[C@H](OCCOC(=O)CCCCC1SCC3NC(=O)NC31)C2(C)C (stereo not given in full),9.56 µM
3,Cc1coc2c1C(=O)C(=O)c1c-2ccc2c1CC[C@H](O)C2(C)C,12.8 µM
4,Cc1coc2c1C(=O)C(=O)c1c-2ccc2c1CCCC2(C)C [TANSHINONE IIA],18.2 µM
5,Cc1coc2c1C(=O)C(=O)c1c-2ccc2c1CC[C@H](OCCO)C2(C)C,10.2 µM
6,CCC(=O)O[C@H]1CCc2c(ccc3c2C(=O)C(=O)c2c(C)coc2-3)C1(C)C,16.7 µM
7,Cc1coc2c1C(=O)C(=O)c1c-2ccc2c1CCCC2(C)COC(=O)COCCOC(=O)COc1cccc(C2(C(F)(F)F)N=N2)c1 (stereo not given),15 µM
8,Cc1coc2c1C(=O)C(=O)c1c-2ccc2c1CC[C@H](OCCOC(=O)COc1cccc(C3(C(F)(F)F)N=N3)c1)C2(C)C,18 µM
9,Cc1coc2c1C(=O)C(=O)c1c-2ccc2c1CCCC2(C)COC(=O)COCCOC(=O)CCCCC1SCC2NC(=O)NC21 (stereo not given),12.4 µM
10,Cc1coc2c1C(=O)C(=O)c1c-2ccc2c1CCCC2(C)CO (stereo not given) [TANSHINONE IIB],15.6 µM

# Tested on: RAW264.7
# Test: Antiproliferative activity against RAW 264.7 cells in RANKL-induced osteoclastogenesis
# Assay type: functional, cell-based
# Settings: Mus musculus
SMILES,Activity,IC50
Cc1coc2c1C(=O)C(=O)c1c-2ccc2c1CC[C@H](OC(=O)c1ccccc1)C2(C)C,inactive,
Cc1coc2c1C(=O)C(=O)c1c-2ccc2c1CC[C@H](OCCOC(=O)CCCCC1SCC3NC(=O)NC31)C2(C)C (stereo not given in full),,18.7 µM
Cc1coc2c1C(=O)C(=O)c1c-2ccc2c1CC[C@H](O)C2(C)C,,> 20 µM
Cc1coc2c1C(=O)C(=O)c1c-2ccc2c1CCCC2(C)C [TANSHINONE IIA],inactive,
Cc1coc2c1C(=O)C(=O)c1c-2ccc2c1CC[C@H](OCCO)C2(C)C,inactive,
CCC(=O)O[C@H]1CCc2c(ccc3c2C(=O)C(=O)c2c(C)coc2-3)C1(C)C,inactive,
Cc1coc2c1C(=O)C(=O)c1c-2ccc2c1CCCC2(C)COC(=O)COCCOC(=O)COc1cccc(C2(C(F)(F)F)N=N2)c1 (stereo not given),,> 20 µM
Cc1coc2c1C(=O)C(=O)c1c-2ccc2c1CC[C@H](OCCOC(=O)COc1cccc(C3(C(F)(F)F)N=N3)c1)C2(C)C,,> 20 µM
Cc1coc2c1C(=O)C(=O)c1c-2ccc2c1CCCC2(C)COC(=O)COCCOC(=O)CCCCC1SCC2NC(=O)NC21 (stereo not given),,18.3 µM
Cc1coc2c1C(=O)C(=O)c1c-2ccc2c1CCCC2(C)CO (stereo not given) [TANSHINONE IIB],,> 20 µM
